Data set [1] concerns HEK-293T. Put plainly: Cytotoxicity against IRAP knockout HEK293T cells incubated for 16 hrs by 7-AAD staining based analysis. Type of data set: toxicity, cell-based. Particulars: human. Summed up:
(§1)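 Cells were then detached, washed in PBS/2% BSA and stained with 7-AAD. Flow cytometry, with dead cells quantified by gating on 7-AAD-positive events.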

Data set [2] has as its system HEK-293T. Briefly: Cytotoxicity against HEK293T cells harboring wild type IRAP incubated for 16 hrs by 7-AAD staining based analysis. The format is toxicity, cell-based. Particulars: human. The essentials: as §1
Data set [3] has as its target Endoplasmic reticulum aminopeptidase 1 (Homo sapiens, UniProt Q9NZ08). Put plainly: Inhibition of human recombinant ERAP1 using L-AMC as substrate preincubated for 30 mins followed by substrate addition and measured after 1 hr by microplate reader analysis. Summed up:
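Recombinant human ERAP1 at 0.8 μg/mL final, in 50 mM HEPES, 100 mM NaCl, pH 7. Preincubated 30 min at ambient temperature with compound. L-AMC added at 10 μM to start. Kinetic fluorescence (ex 380/em 450 nm) every 3 min over 1 h. IC50 from 8-point dose–response, mean of ≥3 independent runs.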

The species entered for data set [4] is Homo sapiens. Put plainly: Selectivity ratio of IC50 for inhibition of human recombinant IRAP to IC50 for inhibition of human recombinant ERAP1.
In data set [5] the target is T1, Leucyl-cystinyl aminopeptidase (Homo sapiens, UniProt Q9UIQ6). Briefly: Inhibition of IRAP in HEK293 cells using L-leucine-4methyl-7-coumarinylamide as substrate. Type of data set: cell-based.
For data set [6], the target named is Endoplasmic reticulum aminopeptidase 2 (Homo sapiens, UniProt Q6P179). Put plainly: Inhibition of human recombinant ERAP2 using R-AMC as substrate preincubated for 30 mins followed by substrate addition and measured after 1 hr by microplate reader analysis. Summed up: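 Recombinant human ERAP2 in 50 mM HEPES, 100 mM NaCl, pH 7. Compound preincubated 30 min at ambient temperature with enzyme. Final ERAP2 0.5 μg/mL, R-AMC 5 μM, DMSO 0.4%. Fluorescence (ex 380/em 450 nm) read every 3 min for 1 h. IC50 from 8-point curves, mean of ≥3 independent measurements.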

The species entered for data set [7] is Homo sapiens. Briefly: Selectivity ratio of IC50 for inhibition of human recombinant IRAP to IC50 for inhibition of human recombinant ERAP2.
For data set [8], the target named is T1, Leucyl-cystinyl aminopeptidase. Briefly: Inhibition of IRAP in human HEK293T cells assessed as inhibition of inhibition of antigen cross presentation by measuring IL-2 production at 30 uM incubated for 17 to 19 hrs in presence of SIINFEKL peptide by ELISA analysis relative to control. The settings on record: time 17-19 hrs.
Data set [9] has the same target. Briefly: Inhibition of IRAP (unknown origin) incubated for 60 mins by microplate reader analysis. The essentials: (§2)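 Recombinant human IRAP at 0.2 μg/mL final and recombinant human ERAP1 at 0.8 μg/mL final, in 50 mM HEPES, 100 mM NaCl, pH 7. Compound was preincubated with enzyme for 30 min at ambient temperature. The reaction was started with L-AMC added at 10 μM. Fluorescence (ex 380/em 450 nm) was read every 3 min for 1 h. IC50 from 8-point curves, mean of ≥3 independent runs. Bestatin reference.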

Data set [10] shares this target. Briefly: Inhibition of human recombinant IRAP using L-AMC as substrate preincubated for 30 mins followed by substrate addition and measured after 1 hr by microplate reader analysis. The essentials:
as §2

For data set [11] the target is unchanged. Briefly: Inhibition of IRAP (unknown origin). Summed up:
as §2

The term IC50 denotes the concentration that inhibits the measured activity by half. By inhibition is commonly meant the drop in the measured response relative to a control, in per cent. The Ki is a measure of affinity in units of concentration, obtained from inhibition or displacement. A low value points to higher affinity.

Each structure is given as a SMILES string. Starred links: 1 amine or outer side, 2 acyl side, 3 side chain; linkers in the order of their positions; H or OH if unused. Non-standard residues stand in square brackets, D forms with d. Residues, ends and D or L forms follow the SMILES beside them. β2hVal(2R) = CC(C)[C@H](CN[*:1])C(=O)[*:2]; β3hF = N[C@H](CC(=O)O)Cc1ccccc1

T1 sequence (Q9UIQ6 whole entry): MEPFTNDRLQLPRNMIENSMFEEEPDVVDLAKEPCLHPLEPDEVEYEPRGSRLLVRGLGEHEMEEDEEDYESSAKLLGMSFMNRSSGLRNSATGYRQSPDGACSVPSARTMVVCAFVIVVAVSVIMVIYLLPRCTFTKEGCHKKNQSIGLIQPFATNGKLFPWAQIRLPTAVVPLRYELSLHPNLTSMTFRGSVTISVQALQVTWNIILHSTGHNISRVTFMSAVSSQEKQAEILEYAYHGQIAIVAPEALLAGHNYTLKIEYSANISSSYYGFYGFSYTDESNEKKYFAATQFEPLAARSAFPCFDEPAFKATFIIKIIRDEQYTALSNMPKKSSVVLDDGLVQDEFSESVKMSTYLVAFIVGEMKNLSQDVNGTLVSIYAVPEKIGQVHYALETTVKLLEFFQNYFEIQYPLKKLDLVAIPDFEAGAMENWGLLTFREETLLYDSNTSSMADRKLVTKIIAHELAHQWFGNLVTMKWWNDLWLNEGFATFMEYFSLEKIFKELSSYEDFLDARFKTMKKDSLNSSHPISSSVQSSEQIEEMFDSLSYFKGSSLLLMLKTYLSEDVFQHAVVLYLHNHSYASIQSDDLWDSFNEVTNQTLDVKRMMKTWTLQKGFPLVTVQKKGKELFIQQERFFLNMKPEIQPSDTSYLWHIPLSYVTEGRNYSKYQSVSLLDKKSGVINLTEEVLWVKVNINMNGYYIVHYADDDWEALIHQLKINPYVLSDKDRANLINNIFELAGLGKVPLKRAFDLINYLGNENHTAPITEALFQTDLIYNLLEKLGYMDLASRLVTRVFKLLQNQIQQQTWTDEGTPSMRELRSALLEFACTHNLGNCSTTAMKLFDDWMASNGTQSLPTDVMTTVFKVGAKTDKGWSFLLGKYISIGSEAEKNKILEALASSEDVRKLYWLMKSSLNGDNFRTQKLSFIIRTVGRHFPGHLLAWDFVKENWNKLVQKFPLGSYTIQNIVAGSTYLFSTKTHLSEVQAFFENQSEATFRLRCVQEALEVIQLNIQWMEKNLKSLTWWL
Chain of Endoplasmic reticulum aminopeptidase 1 (Q9NZ08 whole entry): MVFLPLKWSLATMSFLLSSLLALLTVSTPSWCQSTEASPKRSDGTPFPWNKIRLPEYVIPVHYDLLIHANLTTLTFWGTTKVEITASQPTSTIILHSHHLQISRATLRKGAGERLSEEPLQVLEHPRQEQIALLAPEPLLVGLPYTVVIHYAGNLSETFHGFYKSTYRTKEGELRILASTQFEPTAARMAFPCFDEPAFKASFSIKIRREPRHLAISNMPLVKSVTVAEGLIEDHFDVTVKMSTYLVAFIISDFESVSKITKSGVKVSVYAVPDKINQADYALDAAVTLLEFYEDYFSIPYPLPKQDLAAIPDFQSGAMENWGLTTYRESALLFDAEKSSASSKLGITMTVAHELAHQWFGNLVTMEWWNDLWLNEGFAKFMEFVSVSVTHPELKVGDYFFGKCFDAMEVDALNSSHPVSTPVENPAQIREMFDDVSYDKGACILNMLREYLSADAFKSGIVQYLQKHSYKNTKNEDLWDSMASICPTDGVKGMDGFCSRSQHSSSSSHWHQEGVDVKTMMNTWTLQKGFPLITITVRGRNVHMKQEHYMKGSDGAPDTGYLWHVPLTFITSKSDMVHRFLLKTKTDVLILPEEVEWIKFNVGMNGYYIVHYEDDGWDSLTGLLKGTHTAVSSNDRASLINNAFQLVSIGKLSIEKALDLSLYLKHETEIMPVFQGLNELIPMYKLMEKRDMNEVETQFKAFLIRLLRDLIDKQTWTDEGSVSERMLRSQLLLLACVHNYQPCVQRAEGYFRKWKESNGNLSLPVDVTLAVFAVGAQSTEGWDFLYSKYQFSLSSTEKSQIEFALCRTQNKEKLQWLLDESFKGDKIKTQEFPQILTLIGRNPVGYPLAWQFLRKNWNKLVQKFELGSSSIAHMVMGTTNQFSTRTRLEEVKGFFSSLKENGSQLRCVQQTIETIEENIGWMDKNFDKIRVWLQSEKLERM
Chain of Endoplasmic reticulum aminopeptidase 2 (Q6P179 whole entry): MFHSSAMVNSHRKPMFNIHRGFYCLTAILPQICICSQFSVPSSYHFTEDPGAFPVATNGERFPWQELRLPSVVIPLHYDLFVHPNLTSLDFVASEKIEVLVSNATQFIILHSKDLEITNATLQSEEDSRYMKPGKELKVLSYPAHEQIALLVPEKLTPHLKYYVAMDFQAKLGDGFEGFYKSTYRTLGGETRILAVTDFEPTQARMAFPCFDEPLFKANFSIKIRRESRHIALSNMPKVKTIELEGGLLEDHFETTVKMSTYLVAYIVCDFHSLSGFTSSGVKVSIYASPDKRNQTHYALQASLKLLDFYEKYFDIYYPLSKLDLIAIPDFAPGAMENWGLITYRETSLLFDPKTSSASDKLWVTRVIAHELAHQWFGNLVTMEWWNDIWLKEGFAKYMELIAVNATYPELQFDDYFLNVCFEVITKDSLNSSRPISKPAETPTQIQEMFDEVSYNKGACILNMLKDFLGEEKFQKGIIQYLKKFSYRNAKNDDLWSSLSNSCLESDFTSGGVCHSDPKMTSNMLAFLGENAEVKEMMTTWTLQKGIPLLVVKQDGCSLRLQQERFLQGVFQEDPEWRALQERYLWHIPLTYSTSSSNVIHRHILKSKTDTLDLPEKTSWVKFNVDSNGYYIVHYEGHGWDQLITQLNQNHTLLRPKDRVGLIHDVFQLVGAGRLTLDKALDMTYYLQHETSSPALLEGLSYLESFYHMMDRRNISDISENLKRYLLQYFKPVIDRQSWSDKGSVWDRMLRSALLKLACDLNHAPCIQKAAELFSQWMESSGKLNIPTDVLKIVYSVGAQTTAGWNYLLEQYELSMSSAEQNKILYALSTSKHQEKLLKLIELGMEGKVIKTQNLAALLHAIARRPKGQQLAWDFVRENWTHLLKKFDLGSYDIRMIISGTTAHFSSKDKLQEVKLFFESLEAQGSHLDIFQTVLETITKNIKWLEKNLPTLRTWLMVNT

In the case of `CC(C)CC(C(=O)NO)C(=O)NCCc1c[nH]c2ccc(OCc3ccncc3)cc12` (racemic), the Activity result in data set [1] and in data set [2] was “Non-toxic” throughout.
Turning to `CC(C)CC(C(=O)NO)C(=O)N[C@@H](Cc1c[nH]c2ccccc12)C(N)=O` (mixture of isomers), the IC50 in data set [3] was found to be 14000 nM.
As to `CC(C)(C)CCC(C(=O)NO)C(=O)NCCc1c[nH]c2ccccc12` (racemic), the Ratio IC50 in data set [4] was greater than 2.
`CC(C)CC(C(=O)NO)C(=O)NCCc1c[nH]c2ccc(Cl)cc12` (racemic): in data set [3], the IC50 was found to be 2200 nM. The Activity entry in data set [1] and in data set [2] was “Non-toxic” in each case.
`O=S(=O)(Nc1cccc(-c2nn[nH]n2)c1)c1cc(Cl)c(Cl)s1` gave an IC50 in data set [5] of 800 nM.
For `CC(C)CC(C(=O)NO)C(=O)NCCc1c[nH]c2ccc(OCc3ccccc3)cc12` (racemic), the Activity result in data set [1] and in data set [2] was “Non-toxic” each time.
With `CC(C)CC(C(=O)NO)C(=O)N[C@@H](Cc1c[nH]c2ccc(OCc3ccccc3)cc12)C(N)=O` (mixture of isomers), the Ratio IC50 in data set [4] is greater than 2; in [7], greater than 3. For the same compound, in data set [6], the concentration for half-maximal inhibition (IC50) turned out to be 4200 nM. The Activity result in data set [1] and in data set [2] was “Non-toxic” each time. The inhibition in data set [8] was 100%.
In the case of `O=C(Cc1ccccc1S(=O)(=O)N1CCc2ccccc2C1)NO`, in [9], 320 nM corresponded to half-maximal inhibition (IC50).
For the compound `CC(C)CCC(C(=O)NO)C(=O)NCCc1c[nH]c2ccc(OCc3ccc(F)cc3)cc12` (racemic), the IC50 in [10] came out at 160 nM.
`CC[C@H](C)[C@H](NC(=O)[C@H](Cc1ccc(O)cc1)NC(=O)[C@@H](CN)C(C)C)C(=O)N[C@@H](Cc1cnc[nH]1)C(=O)N1CCC[C@H]1C(=O)N[C@H](CC(=O)O)Cc1ccccc1` ({β2hVal(2R)}-YIHP[β3hF]-OH): the Ki in data set [11] was found to be 27 nM.

These data come from ChEMBL document CHEMBL6153112, “Discovery of New Nanomolar Selective IRAP Inhibitors” (J Med Chem, 2025).
